Reference: ChEMBL document CHEMBL4689842, “EUbOPEN Chemogenomics Library wave 1” (2021)

Test system: HEK-293T
Assay: Multiplex assay against HEK293T;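 for Population Tubulin-Different-Phenotype (%): share of the cells with healthy nuclei that show this phenotype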
Type: toxicity, cell-based
Settings: human
Procedure, shortened: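 On a CQ1 microscope at 37°C and 5% CO2, live cells were imaged after compound addition. They had been stained at seeding with Hoechst33342, BioTracker Green Microtubule Cytoskeleton Dye, MitoTracker Red and Annexin V Alexa Fluor 680. CellPathfinder machine-learning gating assigned cells to Hoechst high-intensity objects or normal cells, normal cells to healthy, pyknosed or fragmented nuclei, and pyknosed cells to mitotic or apoptotic. Tubulin, mitochondrial-mass and membrane-permeability phenotypes are per cents of healthy-nucleus cells.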

[1] = 12 h, 1 µM, compound concentration 1 uM, replicate 1
[2] = 12 h, 1 µM, compound concentration 1 uM, replicate 2
[3] = 12 h, 10 µM, compound concentration 10 uM, replicate 1
[4] = 12 h, 10 µM, compound concentration 10 uM, replicate 2
[5] = 24 h, 1 µM, compound concentration 1 uM, replicate 1
[6] = 24 h, 1 µM, compound concentration 1 uM, replicate 2
[7] = 24 h, 10 µM, compound concentration 10 uM, replicate 1
[8] = 24 h, 10 µM, compound concentration 10 uM, replicate 2
[9] = 48 h, 1 µM, compound concentration 1 uM, replicate 1
[10] = 48 h, 1 µM, compound concentration 1 uM, replicate 2
[11] = 48 h, 10 µM, compound concentration 10 uM, replicate 1
[12] = 48 h, 10 µM, compound concentration 10 uM, replicate 2

CNC(=O)c1ccc(Nc2nc(OC3CCCC3)c3c(-c4ccc5nc(C)oc5c4)c[nH]c3n2)c(OC)c1
Population Apoptotic (%) [1]: 36%
Population Fragmented Nuclei (%) [1]: 20%
Population Healthy Nuclei (%) [1]: 22%
Population Hoechst High Intensity Objects (%) [1]: 22%
Population Membrane Permeable-Phenotype (%) [1]: 19%
Population Mitochondria Different-Phenotype (%) [1]: 28%
Population Mitotic Cells (%) [1]: 63%
Population Normal (%) [1]: 77%
Population Pyknosed Nuclei (%) [1]: 57%
Population Tubulin-Different-Phenotype (%) [1]: 76%
Total Cell Count [1]: 469
Population Apoptotic (%) [2]: 37%
Population Fragmented Nuclei (%) [2]: 2%
Population Healthy Nuclei (%) [2]: 77%
Population Hoechst High Intensity Objects (%) [2]: 4%
Population Membrane Permeable-Phenotype (%) [2]: 18%
Population Mitochondria Different-Phenotype (%) [2]: 47%
Population Mitotic Cells (%) [2]: 62%
Population Normal (%) [2]: 95%
Population Pyknosed Nuclei (%) [2]: 19%
Population Tubulin-Different-Phenotype (%) [2]: 94%
Total Cell Count [2]: 712
Population Apoptotic (%) [3]: 26%
Population Fragmented Nuclei (%) [3]: 19%
Population Healthy Nuclei (%) [3]: 50%
Population Hoechst High Intensity Objects (%) [3]: 20%
Population Membrane Permeable-Phenotype (%) [3]: 22%
Population Mitochondria Different-Phenotype (%) [3]: 13%
Population Mitotic Cells (%) [3]: 73%
Population Normal (%) [3]: 79%
Population Pyknosed Nuclei (%) [3]: 30%
Population Tubulin-Different-Phenotype (%) [3]: 58%
Total Cell Count [3]: 532
Population Apoptotic (%) [4]: 14%
Population Fragmented Nuclei (%) [4]: 3%
Population Healthy Nuclei (%) [4]: 91%
Population Hoechst High Intensity Objects (%) [4]: 5%
Population Membrane Permeable-Phenotype (%) [4]: 13%
Population Mitochondria Different-Phenotype (%) [4]: 27%
Population Mitotic Cells (%) [4]: 85%
Population Normal (%) [4]: 94%
Population Pyknosed Nuclei (%) [4]: 4%
Population Tubulin-Different-Phenotype (%) [4]: 83%
Total Cell Count [4]: 1205
Population Apoptotic (%) [5]: 61%
Population Fragmented Nuclei (%) [5]: 28%
Population Healthy Nuclei (%) [5]: 13%
Population Hoechst High Intensity Objects (%) [5]: 25%
Population Membrane Permeable-Phenotype (%) [5]: 10%
Population Mitochondria Different-Phenotype (%) [5]: 54%
Population Mitotic Cells (%) [5]: 38%
Population Normal (%) [5]: 74%
Population Pyknosed Nuclei (%) [5]: 57%
Population Tubulin-Different-Phenotype (%) [5]: 58%
Total Cell Count [5]: 472
Population Apoptotic (%) [6]: 43%
Population Fragmented Nuclei (%) [6]: 3%
Population Healthy Nuclei (%) [6]: 80%
Population Hoechst High Intensity Objects (%) [6]: 9%
Population Membrane Permeable-Phenotype (%) [6]: 5%
Population Mitochondria Different-Phenotype (%) [6]: 66%
Population Mitotic Cells (%) [6]: 56%
Population Normal (%) [6]: 90%
Population Pyknosed Nuclei (%) [6]: 15%
Population Tubulin-Different-Phenotype (%) [6]: 78%
Total Cell Count [6]: 721
Population Apoptotic (%) [7]: 24%
Population Fragmented Nuclei (%) [7]: 20%
Population Healthy Nuclei (%) [7]: 62%
Population Hoechst High Intensity Objects (%) [7]: 15%
Population Membrane Permeable-Phenotype (%) [7]: 23%
Population Mitochondria Different-Phenotype (%) [7]: 15%
Population Mitotic Cells (%) [7]: 75%
Population Normal (%) [7]: 84%
Population Pyknosed Nuclei (%) [7]: 17%
Population Tubulin-Different-Phenotype (%) [7]: 81%
Total Cell Count [7]: 481
Population Apoptotic (%) [8]: 11%
Population Fragmented Nuclei (%) [8]: 10%
Population Healthy Nuclei (%) [8]: 86%
Population Hoechst High Intensity Objects (%) [8]: 5%
Population Membrane Permeable-Phenotype (%) [8]: 17%
Population Mitochondria Different-Phenotype (%) [8]: 11%
Population Mitotic Cells (%) [8]: 88%
Population Normal (%) [8]: 94%
Population Pyknosed Nuclei (%) [8]: 2%
Population Tubulin-Different-Phenotype (%) [8]: 87%
Total Cell Count [8]: 1423

O=C(Nc1ccc(Cl)cc1)Nc1cccc(-c2cccc(N3CCCC3)n2)c1
Population Apoptotic (%) [1]: 51%
Population Fragmented Nuclei (%) [1]: 10%
Population Hoechst High Intensity Objects (%) [1]: 12%
Population Membrane Permeable-Phenotype (%) [1]: 2%
Population Mitochondria Different-Phenotype (%) [1]: 63%
Population Mitotic Cells (%) [1]: 48%
Population Normal (%) [1]: 87%
Population Pyknosed Nuclei (%) [1]: 45%
Population Tubulin-Different-Phenotype (%) [1]: 46%
Population Apoptotic (%) [2]: 17%
Population Fragmented Nuclei (%) [2]: 5%
Population Healthy Nuclei (%) [2]: 43%
Population Hoechst High Intensity Objects (%) [2]: 5%
Population Membrane Permeable-Phenotype (%) [2]: 16%
Population Mitochondria Different-Phenotype (%) [2]: 6%
Population Mitotic Cells (%) [2]: 82%
Population Normal (%) [2]: 94%
Population Pyknosed Nuclei (%) [2]: 51%
Population Tubulin-Different-Phenotype (%) [2]: 17%
Population Apoptotic (%) [3]: 85%
Population Fragmented Nuclei (%) [3]: 31%
Population Healthy Nuclei (%) [3]: 2%
Population Hoechst High Intensity Objects (%) [3]: 32%
Population Membrane Permeable-Phenotype (%) [3]: 66%
Population Mitochondria Different-Phenotype (%) [3]: 0%
Population Mitotic Cells (%) [3]: 14%
Population Normal (%) [3]: 68%
Population Pyknosed Nuclei (%) [3]: 65%
Population Tubulin-Different-Phenotype (%) [3]: 33%
Population Apoptotic (%) [4]: 46%
Population Fragmented Nuclei (%) [4]: 7%
Population Healthy Nuclei (%) [4]: 14%
Population Hoechst High Intensity Objects (%) [4]: 9%
Population Membrane Permeable-Phenotype (%) [4]: 70%
Population Mitochondria Different-Phenotype (%) [4]: 10%
Population Mitotic Cells (%) [4]: 53%
Population Normal (%) [4]: 90%
Population Pyknosed Nuclei (%) [4]: 78%
Population Tubulin-Different-Phenotype (%) [4]: 60%
Population Apoptotic (%) [5]: 49%
Population Fragmented Nuclei (%) [5]: 9%
Population Healthy Nuclei (%) [5]: 47%
Population Hoechst High Intensity Objects (%) [5]: 11%
Population Membrane Permeable-Phenotype (%) [5]: 9%
Population Mitochondria Different-Phenotype (%) [5]: 38%
Population Mitotic Cells (%) [5]: 50%
Population Normal (%) [5]: 88%
Population Pyknosed Nuclei (%) [5]: 43%
Population Tubulin-Different-Phenotype (%) [5]: 37%
Population Apoptotic (%) [6]: 9%
Population Fragmented Nuclei (%) [6]: 8%
Population Healthy Nuclei (%) [6]: 60%
Population Hoechst High Intensity Objects (%) [6]: 3%
Population Membrane Permeable-Phenotype (%) [6]: 24%
Population Mitochondria Different-Phenotype (%) [6]: 2%
Population Mitotic Cells (%) [6]: 90%
Population Normal (%) [6]: 96%
Population Pyknosed Nuclei (%) [6]: 30%
Population Tubulin-Different-Phenotype (%) [6]: 28%
Population Apoptotic (%) [7]: 85%
Population Fragmented Nuclei (%) [7]: 43%
Population Healthy Nuclei (%) [7]: 6%
Population Hoechst High Intensity Objects (%) [7]: 45%
Population Membrane Permeable-Phenotype (%) [7]: 0%
Population Mitochondria Different-Phenotype (%) [7]: 50%
Population Mitotic Cells (%) [7]: 14%
Population Normal (%) [7]: 54%
Population Pyknosed Nuclei (%) [7]: 50%
Population Tubulin-Different-Phenotype (%) [7]: 66%
Population Apoptotic (%) [8]: 56%
Population Fragmented Nuclei (%) [8]: 8%
Population Healthy Nuclei (%) [8]: 14%
Population Hoechst High Intensity Objects (%) [8]: 30%
Population Membrane Permeable-Phenotype (%) [8]: 43%
Population Mitochondria Different-Phenotype (%) [8]: 12%
Population Mitotic Cells (%) [8]: 43%
Population Normal (%) [8]: 69%
Population Pyknosed Nuclei (%) [8]: 76%
Population Tubulin-Different-Phenotype (%) [8]: 56%
Population Apoptotic (%) [9]: 47%
Population Fragmented Nuclei (%) [9]: 11%
Population Healthy Nuclei (%) [9]: 57%
Population Hoechst High Intensity Objects (%) [9]: 9%
Population Membrane Permeable-Phenotype (%) [9]: 5%
Population Mitochondria Different-Phenotype (%) [9]: 14%
Population Mitotic Cells (%) [9]: 52%
Population Normal (%) [9]: 90%
Population Pyknosed Nuclei (%) [9]: 30%
Population Tubulin-Different-Phenotype (%) [9]: 38%
Population Apoptotic (%) [10]: 7%
Population Fragmented Nuclei (%) [10]: 5%
Population Healthy Nuclei (%) [10]: 82%
Population Hoechst High Intensity Objects (%) [10]: 2%
Population Membrane Permeable-Phenotype (%) [10]: 26%
Population Mitochondria Different-Phenotype (%) [10]: 0%
Population Mitotic Cells (%) [10]: 92%
Population Normal (%) [10]: 97%
Population Pyknosed Nuclei (%) [10]: 11%
Population Tubulin-Different-Phenotype (%) [10]: 19%
Population Apoptotic (%) [11]: 80%
Population Fragmented Nuclei (%) [11]: 61%
Population Healthy Nuclei (%) [11]: 7%
Population Hoechst High Intensity Objects (%) [11]: 40%
Population Membrane Permeable-Phenotype (%) [11]: 25%
Population Mitochondria Different-Phenotype (%) [11]: 50%
Population Mitotic Cells (%) [11]: 19%
Population Normal (%) [11]: 59%
Population Pyknosed Nuclei (%) [11]: 30%
Population Tubulin-Different-Phenotype (%) [11]: 87%
Population Apoptotic (%) [12]: 52%
Population Fragmented Nuclei (%) [12]: 22%
Population Healthy Nuclei (%) [12]: 22%
Population Hoechst High Intensity Objects (%) [12]: 26%
Population Membrane Permeable-Phenotype (%) [12]: 72%
Population Mitochondria Different-Phenotype (%) [12]: 6%
Population Mitotic Cells (%) [12]: 47%
Population Normal (%) [12]: 73%
Population Pyknosed Nuclei (%) [12]: 54%
Population Tubulin-Different-Phenotype (%) [12]: 79%
